Screening data from PubChem.
Sampled rows, rich in hits. Any-hit rate of the full collection: about 3.7%.
Yeast lifespan up: compounds extending yeast replicative lifespan, primary screen, S. cerevisiae, OD615; S. cerevisiae growth with nicotinamide; deaD strain in restrictive glucose medium; inhibition of the nicotinamide effect, % at 10 µM; 130,000 compounds, 0.68% hits;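 active means inhibition above a set limit, placed 3 SD over the median of all compounds, cut at about 26% in these data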
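System: Modified budding yeast, DeaD strain | Buffer or medium: Restrictive glucose medium | Also added: 1.5 mM nicotinamide | Doses: 10 µM single point, 0.25% DMSO | Schedule: 48 h compound exposure at 30 °C, humidified | Detection: Absorbance at 615 nm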
RAM network inh: inhibitors of the yeast RAM network, primary screen, dse1pr::URA3 reporter, 5-FOA selection; S. cerevisiae dse1pr::URA3 reporter, 5-FOA growth OD615, 2 d; analog-sensitive cbk1-as2 kinase mutant strain; inhibition, % at 50 µM; 190,000 compounds, 1.8% hits; AID 868, 2007;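 active means inhibition above a set limit, 3 SD over mean compound inhibition, cut at about 8.4% in these data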;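 further: inhibition rescues growth on 5-FOA so higher OD means more RAM inhibition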
Efa HMGR inh: inhibitors of E. faecalis class II HMGR, primary screen, biochemical, Enterococcus faecalis; purified E. faecalis HMGR, NADPH absorbance 340 nm kinetic; inhibition, % at 10 µM; HMG-CoA reductase (Enterococcus faecalis, mvaE); 190,000 compounds, 0.41% hits; AID 1066, 2008;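 active means inhibition above a set limit, the median over all tested compounds plus 3 SD, cut at about 9.5% in these data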;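 further: enzyme runs in reverse so mevalonate oxidation gives rising NADPH absorbance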
BB579 growth dn: growth inhibitors of yeast BB579 in restrictive medium, primary screen, yeast lifespan-shortening project, S. cerevisiae. inhibition, % at 10 µM. OD615, 48 h. 140,000 compounds, 0.51% hits;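 active means inhibition above a set limit, 3 SD over the mean compound inhibition, cut at about 44% in these data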
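System: DeaD yeast strain BB579; buffer or medium: CSMM-D dextrose restrictive medium; technique: OD at 615 nm; schedule: 4 h cell preincubation, 48 h compound exposure, 30 °C humidified; doses: single 10 µM dose; controls: amphotericin B 10 µg/mL, positive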
Insulin prom inh: inhibitors of insulin promoter-driven GFP, primary screen, imaging, TRM-6 cells, eGFP reporter, cell count. reporter expression induced with tamoxifen. inhibition, % at 2 µM. 130,000 compounds, 0.9% hits;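 active means inhibition above the mean plus 3 SD, with well images judged a real hit on visual review, cut at about 60% in these data, passing the limit was not always enough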
A number is an active result; - = inactive; . = no result given.

SMILES	Yeast lifespan up	RAM network inh	Efa HMGR inh	BB579 growth dn	Insulin prom inh
Cc1sc(NC(=O)CN(Cc2ccc(F)cc2)C(=O)C(C)(C)C)c(C(N)=O)c1C	-	-	-	-	.
C=CCn1c(=O)c2ccc(C(=O)NCc3ccccc3)cc2n(Cc2ccc(C)cc2)c1=O	-	-	-	-	-
CC(=O)NC1C(=O)SC1(C)C (stereo not given)	-	-	-	-	88
CCCCN=Cc1c(C)[nH]n(-c2ccccc2)c1=S	.	-	-	.	-
COc1ccc(C(=O)Nc2ccc(Cl)c(S(=O)(=O)Nc3ccccc3OC)c2)cc1	-	-	-	-	.
O=C(/C=C/c1ccc(N2CCC(c3ccccc3)=N2)cc1)c1ccccc1	.	11	-	.	-
CCc1nc(SCC(=O)c2ccc3c(c2)OCCO3)c2ccccc2n1	147	-	-	-	-
CC(C)(C)N(Cc1ccccc1)C(=O)CSc1nnc(CNc2ccc(F)cc2)o1	-	8.6	-	-	-
Cc1cc(=O)c2cccc(Br)c2[nH]1	.	-	12	-	-
O=C(Nc1ccc(F)cc1F)c1sccc1SCc1cccc(C(F)(F)F)c1	-	-	-	-	-
COC(=O)c1ccc(C)c(NS(=O)(=O)c2ccc(OC)cc2)c1	-	-	-	-	100
COc1cccc(C2CC(c3ccc(NS(C)(=O)=O)cc3)=NN2C(=O)c2ccccc2)c1OC (stereo not given)	.	-	-	.	-
COc1cccc(C(=O)Oc2c(Br)cc(Br)cc2/C=N/NC(=O)c2cc(C)[nH]n2)c1	.	-	-	.	.
COc1ccc(C2(C(=O)O)CCCC2)cc1	35	-	-	-	-
CN1CCc2cc3c(c4c2[C@H]1[C@H](O)c1ccccc1-4)OCO3	-	-	-	62	-
CCCCNC(=S)N/N=C1\C(=O)c2cccc3cccc1c23	-	9.1	-	-	-
CCCSc1cc(NCCOC(=O)CCC)c([N+](=O)[O-])c2nonc12	28	-	-	-	-
CCN(CC)S(=O)(=O)c1cccc(S(=O)(=O)N2CCCCC2)c1	-	-	-	-	.
Nc1nc(C(F)(F)F)c(Br)c(=O)n1N	.	-	-	.	-
COc1ccc(CNC(=O)c2ccccc2C(=O)O)cc1	-	-	-	-	.
O=[N+]([O-])c1ccc(C2Oc3ccccc3C3CC(c4ccccc4)=NN32)s1 (stereo not given)	-	-	-	96	-
CCOC(=O)C1=C(N)OC(CCl)=C(C#N)C1c1ccsc1 (stereo not given)	-	-	-	-	-
O=C(C/C=N/OCc1ccccc1F)c1cnc(-c2ccc(Cl)cc2)s1	-	-	-	-	-
Cc1cccc(CSc2nc3ccncc3n2CC(=O)Nc2cc(C)cc(C)c2)c1	-	-	12	-	-
O=C(CNC(=O)c1ccccc1C(=O)O)c1ccccc1	.	-	-	-	78
SMILES	Yeast lifespan up	RAM network inh	Efa HMGR inh	BB579 growth dn	Insulin prom inh
CN(c1ccccc1)C1CCCCC1NS(=O)(=O)c1ccc(Cl)cc1 (stereo not given)	35.6	-	-	-	-
CN(C)c1ccc(/C=N/NC(=O)COc2ccccc2)cc1	.	-	-	.	.
Cc1ccc(NC(=O)CSc2ccccn2)cc1S(=O)(=O)N1CCOCC1	.	-	-	.	74
CCN(CC)c1ccc(/C=N/Nc2nc(C)cc(=O)[nH]2)c(O)c1	-	-	-	-	84.6
O=C1CC(c2ccccc2)CC(O)=C1C=NCCN1CCNCC1 (stereo not given)	35	-	-	-	.
Cc1ccc(S(=O)(=O)N2CCCCC2C(=O)O)s1 (stereo not given)	.	-	-	.	-
COc1ccc(-c2cn[nH]c2N)cc1	-	-	-	-	-
COc1ccc(Cc2nc(C(=O)Nc3ccc(Cl)cc3)cs2)cc1	-	8.8	-	-	.
O=C1NC(=O)/C(=C\c2ccsc2)N1	.	-	-	.	72.2
COc1ccc(-n2cccc2/C=C2/NC(=O)N(c3cccc(Cl)c3)C2=O)cc1	-	-	-	-	-
Cc1cccc(C)c1NC(=S)NC(C)CCc1ccccc1 (stereo not given)	-	-	-	-	.
COCCCC1CCN(Cc2cn[nH]c2-c2cc(OC)c(OC)c(OC)c2)CC1	.	-	-	.	.
CCOC(=O)c1c(C)oc2c1c(C(c1cccnc1)N1CCOCC1)c(O)c1ccccc12 (stereo not given)	40	-	-	-	.
CC1=C(C(=O)OCc2ccc(C)cc2)C(c2ccc(O)c([N+](=O)[O-])c2)NC(=O)N1 (stereo not given)	.	-	-	.	89
CC(=O)Nc1ccc(NC(=O)C(C)Oc2ccc(Cl)cc2Cl)cc1 (stereo not given)	.	-	-	.	-
O=C(Cc1ccccc1)NCCSCc1ccc(Cl)cc1	-	-	-	-	-
COC(=O)c1ccc(Oc2nc(C(N)=O)cc(-c3ccccc3)n2)cc1	-	-	-	-	61
CCOC(=O)N1CCN(C(=O)Cn2nc(C)c3sc4ccccc4c3c2=O)CC1	-	-	-	45	.
O=S(=O)(c1ccc2oc3ccc(S(=O)(=O)N4CCCCC4)cc3c2c1)N1CCCCC1	-	-	-	-	-
COc1ccc(C(C#N)N2N=C(c3ccccc3)CC2c2ccccc2)cc1OC (stereo not given)	-	-	-	-	-
c1ccc(OCc2nc3c4c(ncn3n2)-c2ccccc2CC42CCCC2)cc1	-	8.4	-	-	-
COc1ccc2c(c1OC)C(=O)OC2C1c2c(cc3c(c2OC)OCO3)CCN1C (stereo not given)	-	-	-	-	-
Cc1cc(NS(=O)(=O)c2ccc(NC(=O)c3oc4ccccc4c3C)cc2)no1	-	-	-	-	78.6
CC(OC(=O)c1cc(=O)[nH]c2ccccc12)C(=O)c1ccccc1 (stereo not given)	.	-	-	.	.
CC1CCN(c2nc3ccc(C(=O)N4CCN(Cc5ccc6c(c5)OCO6)CC4)cc3s2)CC1	-	-	-	-	.
CCOC(=O)C1(C)C=C(Nc2ccccc2)C(=O)N1c1ccccc1 (stereo not given)	.	-	-	.	71.4
Cc1ccc(CNS(=O)(=O)NCc2ccc(Cl)cc2)cc1	.	-	-	.	.
C[C@H]1O[C@@H](O[C@H]2[C@@H](O)C[C@H](O[C@H]3[C@@H](O)C[C@H](O[C@H]4CC[C@@]5(C)[C@H](CC[C@@H]6[C@@H]5C[C@@H](O)[C@]5(C)[C@@H](C7=CC(=O)OC7)CC[C@]65O)C4)O[C@@H]3C)O[C@@H]2C)C[C@H](O)[C@@H]1O	-	-	-	-	100
CCOC(=O)c1c(C)oc2c1cc(O)c1ccccc12	-	-	-	-	-
CCN(CC)C(=O)/C(=C/c1cn(S(=O)(=O)N(C)C)c2ccccc12)NC(=O)c1ccc(OC)cc1	.	-	-	.	.
